ChEMBL document CHEMBL1134691, “3-Phenyl-5-acyloxymethyl-2H,5H-furan-2-ones: synthesis and biological activity of a novel group of potential antifungal drugs” (2001)
≈ marks a conversion by molar mass, not a printed value.

Legend:
Pichia kudriavzevii [1] = experiment: Inhibition of Candida krusei ATCC 6258 growth for 24 hours in vitro.; assay type: functional; conditions: Pichia kudriavzevii, ATCC 6258, 24 h; read-out: MIC
Procedure, shortened: (§1)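 NCCLS M27-A broth microdilution in RPMI 1640 with L-glutamine and 0.165 M MOPS, pH 7.0. Isolates kept on Sabouraud dextrose agar. Inoculum 5 × 10^3 cfu/mL final. Compounds were diluted in DMSO (≤2% final) and tested in 2-fold dilutions of 1000–0.24 µmol/L. Incubation at 35 °C, OD540 read at 24 and 48 h. MIC = 80% growth inhibition versus control; assays run twice in duplicate.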

Trichosporon beigelii [2] = experiment: Inhibition of Trichosporon beigelli 1188 for 24 hours in vitro.; assay type: functional; conditions: Trichosporon beigelii, 24 h; read-out: MIC
Procedure, shortened: (§2)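 Microdilution following NCCLS M27-A. Medium: RPMI 1640 with L-glutamine, 0.165 M MOPS, pH 7.0. Final inoculum 5 × 10^3 cfu/mL. Compounds dissolved in DMSO, final ≤2%, serially halved from 1000 to 0.24 µmol/L. Incubated at 35 °C and read at 24 and 48 h. MIC defined as 80% inhibition of control growth; run twice in duplicate.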

Candida parapsilosis [3] = experiment: Inhibition of Candida parapsilosis ATCC 22019 growth for 24 hours in vitro.; assay type: functional; conditions: Lodderomyces parapsilosis, ATCC 22019, 24 h; read-out: MIC; procedure, shortened: as §1
Pichia kudriavzevii [4] = experiment: Inhibition of Candida krusei E28 growth for 48 hours in vitro.; assay type: functional; conditions: Pichia kudriavzevii, 48 h; read-out: MIC; procedure, shortened: as §1
Lichtheimia corymbifera [5] = experiment: In vitro inhibition of Absidia corymbifera 272 growth for 24 hours.; assay type: functional; conditions: Lichtheimia corymbifera, 24 h; read-out: MIC
Procedure, shortened: (§3)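 Filamentous isolates tested by microdilution per NCCLS M27-A in RPMI 1640 plus L-glutamine, buffered with 0.165 M MOPS to pH 7.0. Final inoculum 5 × 10^3 cfu/mL. Compounds in DMSO (final ≤2%), 2-fold series over 1000–0.24 µmol/L. Plates held at 35 °C and read visually after 24 and 48 h. MIC taken as 80% inhibition of control growth; determined twice in duplicate.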

Candida parapsilosis [6] = experiment: Inhibition of Candida parapsilosis ATCC 22019 growth for 48 hours in vitro.; assay type: functional; conditions: Lodderomyces parapsilosis, ATCC 22019, 48 h; read-out: MIC; procedure, shortened: as §1
Candida albicans [7] = experiment: Inhibition of Candida albicans ATCC 90028 for 48 hours in vitro.; assay type: functional; conditions: Candida albicans, ATCC 90028, 48 h; read-out: MIC; procedure, shortened: as §1
Clavispora lusitaniae [8] = experiment: Inhibition of Candida lusitaniae 2446/I growth for 48 hours in vitro.; assay type: functional; conditions: Clavispora lusitaniae, 48 h; read-out: MIC; procedure, shortened: as §1
Pichia kudriavzevii [9] = experiment: Inhibition of Candida krusei E28 growth for 24 hours in vitro.; assay type: functional; conditions: Pichia kudriavzevii, 24 h; read-out: MIC; procedure, shortened: as §1
Clavispora lusitaniae [10] = experiment: Inhibition of Candida lusitaniae 2446/I growth for 24 hours in vitro.; assay type: functional; conditions: Clavispora lusitaniae, 24 h; read-out: MIC; procedure, shortened: as §1
Aspergillus fumigatus [11] = experiment: Inhibition of Aspergillus fumigatus 231 growth for 48 hours in vitro.; assay type: functional; conditions: Aspergillus fumigatus, 48 h; read-out: MIC; procedure, shortened: as §3
Pichia kudriavzevii [12] = experiment: Inhibition of Candida krusei ATCC 6258 growth for 48 hours in vitro.; assay type: functional; conditions: Pichia kudriavzevii, ATCC 6258, 48 h; read-out: MIC; procedure, shortened: as §1
Nakaseomyces glabratus [13] = experiment: Inhibition of Candida glabrata 20/I growth for 24 hours in vitro.; assay type: functional; conditions: Nakaseomyces glabratus, 24 h; read-out: MIC; procedure, shortened: as §1
Candida tropicalis [14] = experiment: Inhibition of Candida tropicalis 156 growth for 24 hours in vitro.; assay type: functional; conditions: Candida tropicalis, 24 h; read-out: MIC; procedure, shortened: as §1
Aspergillus fumigatus [15] = experiment: Inhibition of Aspergillus fumigatus 231 growth for 24 hours in vitro.; assay type: functional; conditions: Aspergillus fumigatus, 24 h; read-out: MIC; procedure, shortened: as §3
Lichtheimia corymbifera [16] = experiment: In vitro inhibition of Absidia corymbifera 272 growth for 48 hours.; assay type: functional; conditions: Lichtheimia corymbifera, 48 h; read-out: MIC; procedure, shortened: as §3
[17] = Inhibition of Trichophyton mentagrophytes 445 growth for 120 hours in vitro.; assay type: functional, Arthroderma benhamiae; conditions: Trichophyton benhamiae, 120 h; read-out: MIC
Procedure, shortened: (§4)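 Dermatophyte grown in MOPS-buffered (0.165 M, pH 7.0) RPMI 1640 containing L-glutamine, in an M27-A microdilution format. Inoculum 5 × 10^3 cfu/mL final. Compounds from DMSO stocks (≤2% final), 2-fold dilutions 1000–0.24 µmol/L. Incubated at 35 °C, growth judged visually at 72 and 120 h. MIC endpoint is 80% inhibition relative to control; measured twice in duplicate.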

Nakaseomyces glabratus [18] = experiment: Inhibition of Candida glabrata 20/I growth for 48 hours in vitro.; assay type: functional; conditions: Nakaseomyces glabratus, 48 h; read-out: MIC; procedure, shortened: as §1
Trichosporon beigelii [19] = experiment: Inhibition of Trichosporon beigelli 1188 for 48 hours in vitro.; assay type: functional; conditions: Trichosporon beigelii, 48 h; read-out: MIC; procedure, shortened: as §2
Candida albicans [20] = experiment: Inhibition of Candida albicans ATCC 44859 growth for 48 hours in vitro.; assay type: functional; conditions: Candida albicans, ATCC 44859, 48 h; read-out: MIC; procedure, shortened: as §1
Candida tropicalis [21] = experiment: Inhibition of Candida tropicalis 156 growth for 48 hours in vitro.; assay type: functional; conditions: Candida tropicalis, 48 h; read-out: MIC; procedure, shortened: as §1
Candida albicans [22] = experiment: Inhibition of Candida albicans ATCC 90028 for 24 hours in vitro.; assay type: functional; conditions: Candida albicans, ATCC 90028, 24 h; read-out: MIC; procedure, shortened: as §1
Candida albicans [23] = experiment: Inhibition of Candida albicans ATCC 44859 growth for 24 hours in vitro.; assay type: functional; conditions: Candida albicans, ATCC 44859, 24 h; read-out: MIC; procedure, shortened: as §1
[24] = Inhibition of Trichophyton mentagrophytes 445 growth for 72 hours in vitro.; assay type: functional, Arthroderma benhamiae; conditions: Trichophyton benhamiae, 72 h; read-out: MIC; procedure, shortened: as §4

Row | MIC (Pichia kudriavzevii [1]) [µM] | MIC (Trichosporon beigelii [2]) [µM] | MIC (Candida parapsilosis [3]) [µM] | MIC (Pichia kudriavzevii [4]) [µM] | MIC (Lichtheimia corymbifera [5]) [µM] | MIC (Candida parapsilosis [6]) [µM] | MIC (Candida albicans [7]) [µM] | MIC (Clavispora lusitaniae [8]) [µM] | MIC (Pichia kudriavzevii [9]) [µM] | MIC (Clavispora lusitaniae [10]) [µM] | MIC (Aspergillus fumigatus [11]) [µM] | MIC (Pichia kudriavzevii [12]) [µM] | MIC (Nakaseomyces glabratus [13]) [µM] | MIC (Candida tropicalis [14]) [µM] | MIC (Aspergillus fumigatus [15]) [µM] | MIC (Lichtheimia corymbifera [16]) [µM] | MIC [17] [µM] | MIC (Nakaseomyces glabratus [18]) [µM] | MIC (Trichosporon beigelii [19]) [µM] | MIC (Candida albicans [20]) [µM] | other results | Compound
1 | 7.81 (≈ 2.41 µg/mL) | 3.91 (≈ 1.21 µg/mL) | 7.81 (≈ 2.41 µg/mL) | 15.6 (≈ 4.83 µg/mL) | 7.81 (≈ 2.41 µg/mL) | 15.6 (≈ 4.83 µg/mL) | 7.81 (≈ 2.41 µg/mL) | 7.81 (≈ 2.41 µg/mL) | 7.81 (≈ 2.41 µg/mL) | 3.91 (≈ 1.21 µg/mL) | 3.91 (≈ 1.21 µg/mL) | 7.81 (≈ 2.41 µg/mL) | < 0.98 | 7.81 (≈ 2.41 µg/mL) | < 0.98 | 15.6 (≈ 4.83 µg/mL) | 1.95 (≈ 0.602 µg/mL) | < 0.98 | 15.6 (≈ 4.83 µg/mL) | 3.91 (≈ 1.21 µg/mL) | MIC (Candida tropicalis [21]): 15.6 µM (≈ 4.83 µg/mL); MIC (Candida albicans [22]): 3.91 µM (≈ 1.21 µg/mL); MIC (Candida albicans [23]): < 0.98 µM; MIC [24]: 1.95 µM (≈ 0.602 µg/mL) | CC(C)(C)C(=O)OCC1C=C(c2cccc(Cl)c2)C(=O)O1 (configuration not stated)
2 | 500 (≈ 135 µg/mL) | 125 (≈ 33.6 µg/mL) | 250 (≈ 67.3 µg/mL) | 500 (≈ 135 µg/mL) | 250 (≈ 67.3 µg/mL) | 500 (≈ 135 µg/mL) | 250 (≈ 67.3 µg/mL) | 250 (≈ 67.3 µg/mL) | 500 (≈ 135 µg/mL) | 250 (≈ 67.3 µg/mL) | 125 (≈ 33.6 µg/mL) | 1000 (≈ 269 µg/mL) | 125 (≈ 33.6 µg/mL) | 250 (≈ 67.3 µg/mL) | 62.5 (≈ 16.8 µg/mL) | 250 (≈ 67.3 µg/mL) | 15.6 (≈ 4.21 µg/mL) | 125 (≈ 33.6 µg/mL) | 500 (≈ 135 µg/mL) | 62.5 (≈ 16.8 µg/mL) | MIC (Candida tropicalis [21]): 500 µM (≈ 135 µg/mL); MIC (Candida albicans [22]): 250 µM (≈ 67.3 µg/mL); MIC (Candida albicans [23]): 31.2 µM (≈ 8.41 µg/mL); MIC [24]: 15.6 µM (≈ 4.21 µg/mL) | O=C1OC(CO)C=C1c1ccc(Br)cc1 (configuration not stated)
3 | 7.81 (≈ 2.84 µg/mL) | 7.81 (≈ 2.84 µg/mL) | 7.81 (≈ 2.84 µg/mL) | 15.6 (≈ 5.68 µg/mL) | 3.91 (≈ 1.42 µg/mL) | 31.2 (≈ 11.3 µg/mL) | 7.81 (≈ 2.84 µg/mL) | 15.6 (≈ 5.68 µg/mL) | 15.6 (≈ 5.68 µg/mL) | 7.81 (≈ 2.84 µg/mL) | 3.91 (≈ 1.42 µg/mL) | 15.6 (≈ 5.68 µg/mL) | 1.95 (≈ 0.708 µg/mL) | 15.6 (≈ 5.68 µg/mL) | 1.95 (≈ 0.708 µg/mL) | 15.6 (≈ 5.68 µg/mL) | 3.91 (≈ 1.42 µg/mL) | 1.95 (≈ 0.708 µg/mL) | 15.6 (≈ 5.68 µg/mL) | 3.91 (≈ 1.42 µg/mL) | MIC (Candida tropicalis [21]): 31.2 µM (≈ 11.3 µg/mL); MIC (Candida albicans [22]): 7.81 µM (≈ 2.84 µg/mL); MIC (Candida albicans [23]): 1.95 µM (≈ 0.708 µg/mL); MIC [24]: 1.95 µM (≈ 0.708 µg/mL) | O=C1OC(COC(=O)c2ccc(Cl)cc2)C=C1c1cccc(Cl)c1 (configuration not stated)
